ChEMBL document CHEMBL3576840, “Helical Antimicrobial Sulfono-γ-AApeptides” (J Med Chem, 2015)
In brackets after ≈: the same amount, converted by molar mass. Activity calls are given as the source filed them. No cut-off for these calls is given here. Residues, ends and D or L forms follow the SMILES beside them.

What was measured:
[1] = system: Staphylococcus aureus; experiment: Antimicrobial activity against methicillin-resistant Staphylococcus aureus ATCC 33592 after 16 hrs; type: functional; conditions: ATCC 33592, 16 h
[2] = system: Staphylococcus epidermidis; experiment: Antimicrobial activity against methicillin-resistant Staphylococcus epidermidis RP62A after 16 hrs; type: functional
[3] = system: Enterococcus faecalis; experiment: Antimicrobial activity against Enterococcus faecalis ATCC 700802 after 16 hrs; type: functional; conditions: ATCC 700802, 16 h
Method in brief: (§1)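 Broth microdilution: overnight cultures were reinoculated at 1:100, grown to mid-log phase, and diluted to 1 × 10^6 CFU/mL. Cells were mixed 1:1 with serial dilutions […] and incubated 16 h at 37 °C, then read at 600 nm. MIC is the lowest concentration with no growth. Repeated multiple times, in duplicate.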

[4] = system: Pseudomonas aeruginosa; experiment: Antimicrobial activity against Pseudomonas aeruginosa ATCC 27853 after 16 hrs; type: functional; conditions: ATCC 27853, 16 h; method in brief: as §1
[5] = system: Escherichia; experiment: Antimicrobial activity against Escherichia ATCC 25922 after 16 hrs; type: functional; conditions: ATCC 25922, 16 h; method in brief: as §1
[6] = Induction of hemolysis in human RBCs incubated for 1 hr; type: cell-based, Erythrocyte; conditions: red blood cells
Method in brief: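 Fresh K2EDTA human RBCs were washed in PBS until the supernatant was clear and diluted to a 5% v/v suspension. This was mixed with equal volumes of compound dilutions for 1 h at 37 °C, centrifuged, and supernatant absorbance read at 360 nm. Hemolysis was normalized between PBS (0%) and 2% Triton X-100 (100%) controls. At least three repeats, in duplicate.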

[7] = system: Staphylococcus aureus; experiment: Induction of membrane disruption in methicillin-resistant Staphylococcus aureus ATCC 33592 at 10 ug/ml incubated for 2 hrs by DAPI and propidium iodide staining based fluorescence microscopy; type: functional, organism-based
Method in brief: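 Mid-log bacteria treated with compound (10 μg/mL) at 37 °C for 2 h, pelleted, washed, stained with PI (5 μg/mL) then DAPI (10 μg/mL) for 15 min on ice; untreated cells as control; imaged by fluorescence microscopy under 100× oil immersion; PI uptake taken as membrane damage; three repeats.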

[8] = system: Escherichia; experiment: Induction of membrane disruption in Escherichia ATCC 25922 at 10 ug/ml incubated for 2 hrs by DAPI and propidium iodide staining based fluorescence microscopy; type: functional, organism-based
Method in brief: (§2)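 Mid-log bacteria were incubated with 10 μg/mL compound for 2 h at 37 °C, pelleted at 5000 g and washed. Staining used PI (5 μg/mL) then DAPI (10 μg/mL), 15 min on ice. Imaged by fluorescence microscopy with a 100× oil objective; untreated bacteria served as controls.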

[9] = system: Escherichia; experiment: Induction of cell aggregation of Escherichia ATCC 25922 at 10 ug/ml incubated for 2 hrs by DAPI and propidium iodide staining based fluorescence microscopy; type: functional, organism-based; method in brief: as §2
[10] = system: Staphylococcus aureus; experiment: Bactericidal activity against methicillin-resistant Staphylococcus aureus ATCC 33592 at 12.5 to 50 ug/ml measured after 30 mins by colony count based time-kill assay; type: functional, organism-based
Method in brief: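 Time-kill: MRSA grown to mid-log in TSB, diluted to 10^6 CFU/mL, exposed to compound at several multiples of MIC for 10 min, 30 min, 1 h and 2 h; samples diluted 10^2–10^4-fold, plated on TSB agar, colonies counted after overnight 37 °C; viability plotted against time; three repeats.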

[11] = system: Escherichia; experiment: Bactericidal activity against Escherichia ATCC 25922 at 25 and 50 ug/ml measured after 1 hr by colony count based time-kill assay; type: functional, organism-based
Method in brief: (§3)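 Time-kill: MRSA and E. coli were grown to mid-log phase in TSB and diluted to 10^6 CFU/mL. Suspensions were exposed to several compound concentrations for 10 min, 30 min, 1 h and 2 h. Samples were diluted 10^2–10^4-fold, plated on TSB agar and incubated overnight at 37 °C. Colonies were counted and plotted against exposure time. Three repeats.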

[12] = system: Escherichia; experiment: Bactericidal activity against Escherichia ATCC 25922 assessed as reduction bacterial colony count at 25 ug/ml measured after 10 mins to 2 hrs by colony count based time-kill assay; type: functional; method in brief: as §3
[13] = Stability in presence of 0.1 mg/ml pronase in 100 mM pH 7.8 ammonium bicarbonate buffer at 37 degC assessed as compound degradation after 18 hrs by HPLC method; type: physicochemical; conditions: pH 7.8, 18 h
Method in brief: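 Compound or control peptide AcVQIVYK (1 mg/mL) was incubated 18 h at 37 °C with Pronase in ammonium bicarbonate. Mixtures were dried by speed-vac at 60 °C, redissolved in water and run on analytical RP-HPLC: 5–100% acetonitrile/0.1% TFA gradient over 40 min at 1 mL/min.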

[14] = system: N2a; experiment: Cytotoxicity against mouse N2a cells assessed as cell viability after 36 hrs by MTT assay

| Compound | MIC [1] [µg/mL] | MIC [2] [µg/mL] | MIC [3] [µg/mL] | MIC [4] [µg/mL] | MIC [5] [µg/mL] | HC50 at 1 h [6] [µg/mL] | Activity [7] | Activity [8] | Activity [9] | Activity [10] | Activity [11] | Activity [12] [×10⁵ CFU/ml] | Stability [13] | EC50 [14] [µg/mL] |
| --- | --- | --- | --- | --- | --- | --- | --- | --- | --- | --- | --- | --- | --- | --- |
| NCCCC[C@@H](CN(CC(N)=O)S(=O)(=O)CCN)NC(=O)CN(C[C@H](Cc1ccccc1)NC(=O)CN(C[C@H](Cc1ccccc1)NC(=O)CN(C[C@H](Cc1ccccc1)NC(=O)CN(C[C@H](CCCCN)NC(=O)CN(C[C@H](Cc1ccccc1)NC(=O)CN(C[C@H](Cc1ccccc1)NC(=O)CN(C[C@@H](N)Cc1ccccc1)S(=O)(=O)Cc1ccccc1)S(=O)(=O)CCN)S(=O)(=O)Cc1ccccc1)S(=O)(=O)CCN)S(=O)(=O)Cc1ccccc1)S(=O)(=O)CCN)S(=O)(=O)Cc1ccccc1 | 2 (≈ 0.785 µM) | 2 (≈ 0.785 µM) | 2 (≈ 0.785 µM) | 4 (≈ 1.57 µM) | 4 (≈ 1.57 µM) | 100 | Active | Active | Active | Active | Active | 1 | Stable | 120 (≈ 47.1 µM) |
| NCCCC[C@@H](CN(CC(N)=O)S(=O)(=O)CCN)NC(=O)CN(C[C@H](Cc1ccccc1)NC(=O)CN(C[C@H](Cc1ccccc1)NC(=O)CN(C[C@H](Cc1ccccc1)NC(=O)CN(C[C@H](CCCCN)NC(=O)CN(C[C@@H](N)Cc1ccccc1)S(=O)(=O)Cc1ccccc1)S(=O)(=O)CCN)S(=O)(=O)Cc1ccccc1)S(=O)(=O)CCN)S(=O)(=O)Cc1ccccc1 | 6 (≈ 3.15 µM) | 3 (≈ 1.58 µM) | > 50 | 25 (≈ 13.1 µM) | 12 (≈ 6.3 µM) | > 250 | – | – | – | – | – | – | – | – |
| NCCCC[C@@H](CN(CC(N)=O)S(=O)(=O)CCN)NC(=O)CN(C[C@H](Cc1ccccc1)NC(=O)CN(C[C@H](Cc1ccccc1)NC(=O)CN(C[C@@H](N)Cc1ccccc1)S(=O)(=O)Cc1ccccc1)S(=O)(=O)CCN)S(=O)(=O)Cc1ccccc1 | > 50 | 20 (≈ 15.6 µM) | > 50 | > 50 | 25 (≈ 19.5 µM) | > 250 | – | – | – | – | – | – | – | – |
| CC(=O)N[C@@H](Cc1ccccc1)CN(CC(=O)N[C@@H](Cc1ccccc1)CN(CC(=O)N[C@@H](Cc1ccccc1)CN(CC(=O)N[C@@H](CCCCN)CN(CC(=O)N[C@@H](Cc1ccccc1)CN(CC(=O)N[C@@H](Cc1ccccc1)CN(CC(=O)N[C@@H](Cc1ccccc1)CN(CC(=O)N[C@@H](CCCCN)CN(CC(N)=O)S(=O)(=O)CCN)S(=O)(=O)Cc1ccccc1)S(=O)(=O)CCN)S(=O)(=O)Cc1ccccc1)S(=O)(=O)CCN)S(=O)(=O)Cc1ccccc1)S(=O)(=O)CCN)S(=O)(=O)Cc1ccccc1 | 4 (≈ 1.55 µM) | 2 (≈ 0.773 µM) | 2 (≈ 0.773 µM) | 6 (≈ 2.32 µM) | 4 (≈ 1.55 µM) | 75 | – | – | – | – | – | – | – | 80 (≈ 30.9 µM) |
| CC(=O)N[C@@H](CCCCN)CN(CC(=O)N[C@@H](Cc1ccccc1)CN(CC(=O)N[C@@H](CCCCN)CN(CC(=O)N[C@@H](Cc1ccccc1)CN(CC(=O)N[C@@H](CCCCN)CN(CC(=O)N[C@@H](Cc1ccccc1)CN(CC(=O)N[C@@H](CCCCN)CN(CC(=O)N[C@@H](Cc1ccccc1)CN(CC(N)=O)S(=O)(=O)Cc1ccccc1)S(=O)(=O)CCN)S(=O)(=O)Cc1ccccc1)S(=O)(=O)CCN)S(=O)(=O)Cc1ccccc1)S(=O)(=O)CCN)S(=O)(=O)Cc1ccccc1)S(=O)(=O)CCN | 12 (≈ 4.71 µM) | 4 (≈ 1.57 µM) | 6 (≈ 2.35 µM) | > 50 | 6 (≈ 2.35 µM) | 150 | – | – | – | – | – | – | – | – |
| CC(=O)N[C@@H](Cc1ccccc1)CN(CC(=O)N[C@@H](Cc1ccccc1)CN(CC(=O)N[C@@H](Cc1ccccc1)CN(CC(=O)N[C@@H](Cc1ccccc1)CN(CC(=O)N[C@@H](Cc1ccccc1)CN(CC(=O)N[C@@H](Cc1ccccc1)CN(CC(=O)N[C@@H](Cc1ccccc1)CN(CC(=O)N[C@@H](Cc1ccccc1)CN(CC(N)=O)S(=O)(=O)CCN)S(=O)(=O)CCN)S(=O)(=O)CCN)S(=O)(=O)CCN)S(=O)(=O)CCN)S(=O)(=O)CCN)S(=O)(=O)CCN)S(=O)(=O)CCN | 25 (≈ 10.3 µM) | 6 (≈ 2.46 µM) | 50 (≈ 20.5 µM) | > 50 | > 50 | > 250 | – | – | – | – | – | – | – | – |
| CC(=O)N[C@@H](CC(C)C)CN(CC(=O)N[C@@H](CC(C)C)CN(CC(=O)N[C@@H](CC(C)C)CN(CC(=O)N[C@@H](CCCCN)CN(CC(=O)N[C@@H](CC(C)C)CN(CC(=O)N[C@@H](CC(C)C)CN(CC(=O)N[C@@H](CC(C)C)CN(CC(=O)N[C@@H](CCCCN)CN(CC(N)=O)S(=O)(=O)CCN)S(=O)(=O)CC(C)C)S(=O)(=O)CCN)S(=O)(=O)CC(C)C)S(=O)(=O)CCN)S(=O)(=O)CC(C)C)S(=O)(=O)CCN)S(=O)(=O)CC(C)C | > 50 | 12 (≈ 5.34 µM) | > 50 | 50 (≈ 22.2 µM) | 25 (≈ 11.1 µM) | > 250 | – | – | – | – | – | – | – | – |
| NCCCC[C@H](N)CN(CC(=O)N[C@@H](Cc1ccccc1)CN(CC(=O)N[C@@H](CCCCN)CN(CC(=O)N[C@@H](Cc1ccccc1)CN(CC(=O)N[C@@H](CCCCN)CN(CC(=O)N[C@@H](Cc1ccccc1)CN(CC(=O)N[C@@H](CCCCN)CN(CC(=O)N[C@@H](Cc1ccccc1)CN(CC(N)=O)S(=O)(=O)Cc1ccccc1)S(=O)(=O)CCN)S(=O)(=O)Cc1ccccc1)S(=O)(=O)Cc1ccccc1)S(=O)(=O)Cc1ccccc1)S(=O)(=O)CCN)S(=O)(=O)Cc1ccccc1)S(=O)(=O)Cc1ccccc1 | 3 (≈ 1.15 µM) | 2 (≈ 0.769 µM) | 10 (≈ 3.84 µM) | 15 (≈ 5.76 µM) | 3 (≈ 1.15 µM) | 120 | – | – | – | – | – | – | – | – |
| CC(=O)N[C@@H](CCCCN)CN(CC(=O)N[C@@H](Cc1ccccc1)CN(CC(=O)N[C@@H](CCCCN)CN(CC(=O)N[C@@H](Cc1ccccc1)CN(CC(=O)N[C@@H](CCCCN)CN(CC(=O)N[C@@H](Cc1ccccc1)CN(CC(=O)N[C@@H](CCCCN)CN(CC(=O)N[C@@H](Cc1ccccc1)CN(CC(N)=O)S(=O)(=O)Cc1ccccc1)S(=O)(=O)CCN)S(=O)(=O)Cc1ccccc1)S(=O)(=O)Cc1ccccc1)S(=O)(=O)Cc1ccccc1)S(=O)(=O)CCN)S(=O)(=O)Cc1ccccc1)S(=O)(=O)Cc1ccccc1 | 5 (≈ 1.89 µM) | 2 (≈ 0.756 µM) | 10 (≈ 3.78 µM) | 20 (≈ 7.56 µM) | 3 (≈ 1.13 µM) | 80 | – | – | – | – | – | – | – | – |
| CC[C@H](C)[C@H](NC(=O)[C@H](CCC(N)=O)NC(=O)[C@@H](NC(C)=O)C(C)C)C(=O)N[C@H](C(=O)N[C@@H](Cc1ccc(O)cc1)C(=O)N[C@@H](CCCCN)C(=O)O)C(C)C (Ac-VQIVYK-OH) | – | – | – | – | – | – | – | – | – | – | – | – | Unstable | – |
